Measurements reported in ChEMBL document CHEMBL1649322, “Oral treatment options for ambulatory patients with urinary tract infections caused by extended-spectrum-beta-lactamase-producing Escherichia coli” (2010).
In brackets after ≈: the same amount, converted by molar mass.

Columns and labels:
Escherichia coli [1] = experiment: Antimicrobial activity against xtended-spectrum-beta-lactamase-producing Escherichia coli obtained from urinary tract infection patient assessed as percent susceptible isolates by Etest; format: functional, Urine
Method in brief: (§1)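 ESBL-producing E. coli isolates from urinary tract infections; ESBL expression confirmed by double-disk synergy test per 2007 CLSI guidelines. Verified isolates (n = 100) tested by Etest, alongside agar diffusion, for pivmecillinam, fosfomycin and ertapenem. Read-outs were MIC and susceptibility category (susceptible, reduced/intermediate, resistant), given as percent of isolates; mean MIC calculated for susceptible isolates.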

Escherichia coli [2] = experiment: Antimicrobial activity against xtended-spectrum-beta-lactamase-producing Escherichia coli obtained from urinary tract infection patient by Etest; format: functional; settings: Urine; method in brief: as §1

Row | Molecule | Activity (Escherichia coli [1]) [%] | MIC (Escherichia coli [2]) [µg/mL] | Activity (Escherichia coli [1]; Urine) [%]
1 | CC(C)(C)C(=O)OCOC(=O)[C@@H]1N2C(=O)[C@@H](/N=C/N3CCCCCC3)[C@H]2SC1(C)C [AMDINOCILLIN PIVOXIL] | 85 | 1.17 (≈ 2.66 µM) | –
2 | O=C(O)c1cn(C2CC2)c2cc(N3CCNCC3)c(F)cc2c1=O [CIPROFLOXACIN] | 22 | – | –
3 | C[C@@H](O)[C@H]1C(=O)N2C(C(=O)O)=C(S[C@@H]3CN[C@H](C(=O)Nc4cccc(C(=O)O)c4)C3)[C@H](C)[C@H]12 [ERTAPENEM] | 100 | 0.07 (≈ 0.147 µM) | –
4 | C[C@@H]1O[C@@H]1P(=O)(O)O [FOSFOMYCIN] | 97 | 1.38 (≈ 10 µM) | –
5 | O=C1CN(/N=C/c2ccc([N+](=O)[O-])o2)C(=O)N1 [NITROFURANTOIN] | 94 | 17 (≈ 71.5 µM) | –
6 | GENTAMICIN | – | – | 78
